The nature of experiment [1]: Growth inhibition against human SKN cells after 72 hrs by MTT assay. The experiment is classed as functional. The essentials: (§1)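 Cells were seeded in 24-well plates (SKN 1 × 10^4, G-402 2 × 10^4 cells/well) and cultured for 24 h. Alkaloid was then added, for 72 h with SKN or 48 h with G-402, and the medium was renewed. MTT was added (SKN 400 μg/mL, G-402 200 μg/mL) for 4 h, formazan was solubilized in SDS, and A570 was read. Growth % was corrected for time-0 absorbance relative to control, with 3 wells per point, and GI50 was derived from the concentration–growth data.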
In general terms: Formazan colour is commonly taken as a measure of viable cells.

Experiment [2] concerns A10. The experiment in a line: Upregulation of Rgc32 mRNA expression in rat A10 cells at 3 to 30 uM […] by quantitative RT-PCR analysis. The experiment is classed as functional, cell-based. The essentials:
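A10 cells were plated at 6.0 × 10^4 cells/well in 6-well plates. They were treated across a concentration series for 24 h, or for 1, 3, 6, 12 or 24 h in a time course. Rgc32 mRNA was then measured by quantitative RT-PCR. Results are mean ± SD of 3 wells, compared against untreated control.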

In experiment [3] the test system is A10. Nature of the experiment: Down regulation of Prim2 mRNA expression in rat A10 cells at 30 uM after 24 hrs by quantitative RT-PCR analysis. The experiment is classed as functional, cell-based. The essentials: (§2)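 A10 rat aortic smooth muscle cells were seeded at 6 × 10^4 cells/well in 6-well plates and exposed to 30 μM alkaloid for 24 h at 37 °C in 5% CO2. The cells were then harvested and target mRNA levels were quantified by quantitative RT-PCR.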

The test system of the next experiment is G-402. Nature of the experiment: Growth inhibition against human G402 cells after 48 hrs by MTT assay. Conditions: G-402, 48 h. Type of experiment: functional. The essentials:
as §1

The subject of experiment [4] is A10. Nature of the experiment: Growth inhibition against rat A10 cells after 72 hrs by MTT assay. The experiment is classed as functional. Conditions: A10, 72 h.
A short description of experiment [5]: Growth inhibition against human RKN cells after 48 hrs by MTT assay. Type of experiment: functional. Summed up:
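RKN human ovarian leiomyosarcoma cells are seeded at 2 × 10^4/well in 24-well plates and cultured 24 h. Alkaloid is then added at increasing concentrations for 48 h. Medium is renewed and MTT added at 200 μg/mL for 4 h. Formazan is dissolved in SDS and A570 read. Growth % is calculated relative to time-0 and untreated absorbances. GI50 is taken from the curves. Data are mean ± SE of 3 wells.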

Experiment [6] in a line: Antiproliferative activity against rat VSMC assessed as cell growth inhibition. Type of experiment: functional. Summed up:
(§3)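 Cells are seeded at 1 × 10^4/well in 24-well plates and cultured 24 h. Alkaloid is then added at increasing concentrations for 72 h. Medium is renewed and MTT added at 1 mg/mL for 4 h. Formazan is dissolved in SDS and A570 read. Growth % = (treated − time 0)/(control − time 0). GI50 is taken from the curves. Data are mean ± SE of 3 wells. Primary VSMCs come from aortas of 10-week male Sprague-Dawley rats, used at passages 5–15.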

Experiment [7] relates to A10. Nature of the experiment: Downregulation of Scd2 mRNA expression in rat A10 cells at 30 uM after 24 hrs by quantitative RT-PCR analysis. The experiment is classed as functional, cell-based. The essentials: as §2
Experiment [8] has as its system A10. The experiment in a line: Downregulation of Impk mRNA expression in rat A10 cells at 30 uM after 24 hrs by quantitative RT-PCR analysis. The experiment is classed as functional, cell-based. The essentials: as §2
The nature of experiment [9]: Growth inhibition against rat VSMC after 72 hrs by MTT assay. Type of experiment: functional. The essentials:
as §3

A short description of experiment [10]: Growth inhibition against mouse BC3H1 cells after 72 hrs by MTT assay. The experiment is classed as functional. Conditions: BC3H-1, 72 h. Summed up: as §3
The subject of experiment [11] is A10. The experiment in a line: Upregulation of Gadd45a mRNA expression in rat A10 cells at 30 uM after 24 hrs by quantitative RT-PCR analysis relative to control. The experiment is classed as functional.
In experiment [12] the test system is A10. The experiment in a line: Upregulation of Rgc32 mRNA expression in rat A10 cells at 3 uM after 24 hrs by quantitative RT-PCR analysis. The experiment is classed as functional, cell-based.
Experiment [13] relates to A10. The experiment in a line: Upregulation of p21 mRNA expression in rat A10 cells at 3 to 30 uM after 24 hrs by quantitative RT-PCR analysis. Type of experiment: functional, cell-based.
The test system of experiment [14] is A10. Nature of the experiment: Upregulation of Rgc32 mRNA expression in rat A10 cells at 3 to 30 uM after 24 hrs by quantitative RT-PCR analysis. The experiment is classed as functional, cell-based.
In experiment [15] the test system is A10. Nature of the experiment: Cell cycle arrest in Rgc32 overexpressing rat A10 cells assessed as accumulation at G2/M phase. The experiment is classed as functional, cell-based.
The subject of experiment [16] is A10. Nature of the experiment: Upregulation of Gadd45a mRNA expression in rat A10 cells at 30 uM after 3 hrs by quantitative RT-PCR analysis. The experiment is classed as functional, cell-based.
Experiment [17] can be described thus: Upregulation of Rgc32 mRNA expression in rat 3Y1 cells at 3 to 30 uM after 24 hrs by quantitative RT-PCR analysis. Type of experiment: functional, cell-based.
The subject of experiment [18] is A10. The experiment in a line: Upregulation of p53 mRNA expression in rat A10 cells at 3 to 30 uM after 24 hrs by quantitative RT-PCR analysis. Type of experiment: functional, cell-based.
The nature of experiment [19]: Upregulation of Gadd45a mRNA expression in rat 3Y1 cells at 30 uM after 24 hrs by quantitative RT-PCR analysis. Type of experiment: functional, cell-based.
The test system of experiment [20] is A10. The experiment in a line: Upregulation of in Gadd45a mRNA expression in rat A10 cells at 3 uM after 24 hrs by quantitative RT-PCR analysis. The experiment is classed as functional, cell-based.
In experiment [21] the test system is A10. The experiment in a line: Upregulation of Rgc32 mRNA expression in rat A10 cells at 30 uM after 24 hrs by quantitative RT-PCR analysis relative to control. The experiment is classed as functional.
Experiment [22] concerns A10. The experiment in a line: Upregulation of Gadd45a mRNA expression in rat A10 cells at 30 uM after 6 hrs by quantitative RT-PCR analysis. The experiment is classed as functional, cell-based.
In experiment [23] the test system is A10. Nature of the experiment: Cell cycle arrest in Gadd45a overexpressing rat A10 cells assessed as accumulation at G2/M phase. Type of experiment: functional, cell-based.
For experiment [24], the system named is A10. Nature of the experiment: Upregulation of Ogfrl1 mRNA expression in rat A10 cells at 30 uM after 24 hrs by quantitative RT-PCR analysis. The experiment is classed as functional, cell-based. The essentials:
as §2

For experiment [25], the system named is A10. The experiment in a line: Upregulation of Calm1 mRNA expression in rat A10 cells at 30 uM after 24 hrs by quantitative RT-PCR analysis. Type of experiment: functional, cell-based. The essentials: as §2
Experiment [26] deals with A10. The experiment in a line: Upregulation of Jak2 mRNA expression in rat A10 cells at 30 uM after 24 hrs by quantitative RT-PCR analysis. Type of experiment: functional, cell-based. Summed up: as §2

Activity calls are given as the source filed them. The rule behind the calls is not given here.

For orientation: GI50 means the concentration at which growth is held to half of that of the control. With `COc1ccc2cc3[n+](cc2c1OC)CCc1cc2c(cc1-3)OCO2` [BERBERINE CHLORIDE], the GI50 in [1] was determined as 15.9 µM; in the experiment with G-402, 11.9 µM; with A10 [4], 102 µM; in experiment [5], 49.6 µM; in experiment [6] it was 95.1 µM; in [9], 95.1 µM. Moreover, in the experiment on A10 [2], the outcome was inactive. Also, the outcome with A10 [3], in the experiment on A10 [7] and in the experiment with A10 [8] was Active.

As for `[Cl-].c1c2c(cc3c1OCO3)-c1cc3ccc4c(c3c[n+]1CC2)OCO4` [COPTISINE CHLORIDE], the GI50 in experiment [10] turned out to be 105 µM; in experiment [1] it was 11.8 µM; in the experiment on G-402, 19.1 µM; with A10 [4], 4.49 µM; in experiment [5], 33 µM; in [6], 3.3 µM. Besides, the GI50 in experiment [9] came to 3.35 µM. Further, the figures for the “fold change (FC)” value (with A10 [11]; in [19]; with A10 [21]) were 8, 1.5 and 3.5, respectively. In addition, the result (in the experiment on A10 [2]; in the experiment on A10 [12]; in experiment [17]; with A10 [18]; with A10 [20]; in the experiment on A10 [22]) was inactive. The result in the experiment with A10 [13], in the experiment with A10 [14], in the experiment on A10 [15], in the experiment on A10 [16], in the experiment on A10 [3] and in the experiment on A10 [7] was Active. Further, the result with A10 [8] and with A10 [23] was Active.

Turning to `COc1cc2c(cc1OC)-c1cc3ccc(OC)c(OC)c3c[n+]1CC2` [PALMATINE CHLORIDE], the GI50 in [1] was 57.4 µM; with G-402 it was 83.1 µM. Besides, the result with A10 [24], in the experiment with A10 [25], in the experiment with A10 [3], in the experiment on A10 [26], in the experiment with A10 [7] and with A10 [8] was Active. Moreover, the outcome in the experiment with A10 [2] was inactive.

These data come from ChEMBL document CHEMBL1772972, “Differential gene expression in rat vascular smooth muscle cells following treatment with coptisine exerts a selective antiproliferative effect” (2011).
